# Source: ChEMBL document CHEMBL4118253, “Expedient synthesis and biological evaluation of alkenyl acyclic nucleoside phosphonate prodrugs” (Bioorg Med Chem, 2018)
# Columns and labels:
# Coxsackievirus B4 = assay: Antiviral activity against Coxsackie virus B4 infected in African green monkey Vero cells assessed as inhibition of virus-induced cytopathicity; format: functional, organism-based; details: Enterovirus B
# Influenza A virus H3N2 [1] = assay: Antiviral activity against Influenza A virus H3N2 infected in MDCK cells assessed as inhibition of virus-induced visual cytopathicity; format: functional, organism-based
# Yellow fever virus = assay: Antiviral activity against Yellow fever virus infected in African green monkey Vero cells assessed as inhibition of virus-induced cytopathicity; format: functional, organism-based
# Human alphaherpesvirus 3 [2] = assay: Antiviral activity against thymidine kinase expressing Varicella-Zoster virus infected in HEL cells assessed as reduction in virus plaque formation; format: functional, organism-based; details: Human alphaherpesvirus 3, HEL
# [3] = Cytotoxicity against human HeLa cells assessed as alteration of cell morphology by microscopic analysis; format: cell-based
# Influenza A virus [4] = assay: Antiviral activity against Influenza A virus H1N1 infected in MDCK cells assessed as inhibition of virus-induced visual cytopathicity; format: functional, organism-based
# Human alphaherpesvirus 1 [5] = assay: Antiviral activity against Herpes simplex virus 1 KOS infected in HEL cells assessed as inhibition of virus-induced cytopathicity; format: functional, organism-based; details: Human alphaherpesvirus 1, KOS
# Human alphaherpesvirus 1 [6] = assay: Antiviral activity against acyclovir-resistant thymidine kinase deficient Herpes simplex virus 1 KOS infected in HEL cells assessed as inhibition of virus-induced cytopathicity; format: functional, organism-based; details: Human alphaherpesvirus 1, KOS
# Punta Toro virus = assay: Antiviral activity against Punta Toro virus infected in African green monkey Vero cells assessed as inhibition of virus-induced cytopathicity; format: functional, organism-based
# Human alphaherpesvirus 3 [7] = assay: Antiviral activity against thymidine kinase deficient Varicella-Zoster virus infected in HEL cells assessed as reduction in virus plaque formation; format: functional, organism-based; details: Human alphaherpesvirus 3, HEL
# [8] = Cytotoxicity against HEL cells assessed as alteration of cell morphology by microscopic analysis; format: cell-based; details: human
# In short: (§1)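 The value is the minimal cytotoxic concentration (MCC), the lowest concentration that causes a microscopically visible change in cell morphology. It was read in the same HEL or Vero cell cultures used for the antiviral tests.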
# [9] = Cytotoxicity against African green monkey Vero cells assessed as alteration of cell morphology by microscopic analysis; format: cell-based; details: chlorocebus sabaeus; in short: as §1
# Influenza B virus [10] = assay: Antiviral activity against Influenza B virus infected in MDCK cells assessed as inhibition of virus-induced cytopathicity by MTS assay; format: functional, organism-based
# Human adenovirus 2 = assay: Antiviral activity against Adenovirus 2 infected in HEL cells assessed as inhibition of virus-induced cytopathicity; format: functional, organism-based; details: Human mastadenovirus C
# Human alphaherpesvirus 2 = assay: Antiviral activity against Herpes simplex virus 2 G infected in HEL cells assessed as inhibition of virus-induced cytopathicity; format: functional, organism-based; details: Human alphaherpesvirus 2, strain G
# Human respirovirus 3 = assay: Antiviral activity against Parainfluenza virus 3 infected in human HeLa cells assessed as inhibition of virus-induced cytopathicity; format: functional, organism-based; details: Human respirovirus 3, HeLa
# Sindbis virus = assay: Antiviral activity against Sindbis Virus infected in African green monkey Vero cells assessed as inhibition of virus-induced cytopathicity; format: functional, organism-based
# [11] = tested on: Respiratory syncytial virus; assay: Antiviral activity against Respiratory syncytial virus infected in human HeLa cells assessed as inhibition of virus-induced cytopathicity; format: functional, organism-based
# Influenza B virus [12] = assay: Antiviral activity against Influenza B virus infected in MDCK cells assessed as inhibition of virus-induced visual cytopathicity; format: functional, organism-based
# Human coronavirus 229E = assay: Antiviral activity against Human coronavirus 229E infected in HEL cells assessed as inhibition of virus-induced cytopathicity; format: functional, organism-based
# [13] = tested on: Vesicular stomatitis virus; assay: Antiviral activity against Vesicular stomatitis virus infected in human HeLa cells assessed as inhibition of virus-induced cytopathicity; format: functional, organism-based
# Influenza A virus [14] = assay: Antiviral activity against Influenza A virus H1N1 infected in MDCK cells assessed as inhibition of virus-induced cytopathicity by MTS assay; format: functional, organism-based
# Vaccinia virus = assay: Antiviral activity against Vaccinia virus infected in HEL cells assessed as inhibition of virus-induced cytopathicity; format: functional, organism-based; details: Orthopoxvirus vaccinia
# Human betaherpesvirus 5 [15] = assay: Antiviral activity against Human cytomegalovirus AD169 infected in HEL cells assessed as inhibition of virus-induced cytopathicity; format: functional, organism-based; details: Human betaherpesvirus 5, AD169, HEL
# Influenza A virus H3N2 [16] = assay: Antiviral activity against Influenza A virus H3N2 infected in MDCK cells assessed as inhibition of virus-induced cytopathicity by MTS assay; format: functional, organism-based
# [17] = tested on: Mammalian orthoreovirus 1; assay: Antiviral activity against Reovirus-1 infected in human HeLa cells assessed as inhibition of virus-induced cytopathicity; format: functional, organism-based; details: Mammalian orthoreovirus 1, HeLa
# [18] = Cytotoxicity against MDCK cells assessed as alteration of cell morphology by microscopic analysis; format: cell-based, Canis lupus familiaris; details: dog
# Human betaherpesvirus 5 [19] = assay: Antiviral activity against Human cytomegalovirus Davis infected in HEL cells assessed as inhibition of virus-induced cytopathicity; format: functional, organism-based; details: Human betaherpesvirus 5, Davis
SMILES,EC50 (Coxsackievirus B4),EC50 (Influenza A virus H3N2 [1]),EC50 (Yellow fever virus),EC50 (Human alphaherpesvirus 3 [2]),MCC [3],EC50 (Influenza A virus [4]),EC50 (Human alphaherpesvirus 1 [5]),EC50 (Human alphaherpesvirus 1 [6]),EC50 (Punta Toro virus),EC50 (Human alphaherpesvirus 3 [7]),MCC [8],MCC [9],EC50 (Influenza B virus [10]),EC50 (Human adenovirus 2),EC50 (Human alphaherpesvirus 2),EC50 (Human respirovirus 3),EC50 (Sindbis virus),EC50 [11],EC50 (Influenza B virus [12]),EC50 (Human coronavirus 229E),further results
C/C(=C/CP(=O)(N[C@@H](C)C(=O)OC(C)C)Oc1cccc2c1CCCC2)Cn1ccc(=O)[nH]c1=O (stereo partly drawn),> 100 µM,> 100 µM,> 100 µM,58.5 µM,> 100 µM,> 100 µM,> 100 µM,> 100 µM,> 100 µM,100 µM,100 µM,> 100 µM,> 100 µM,> 100 µM,> 100 µM,> 100 µM,> 100 µM,> 100 µM,> 100 µM,> 100 µM,EC50 [13]: > 100 µM; EC50 (Influenza A virus [14]): 100 µM; EC50 (Vaccinia virus): > 100 µM; EC50 (Human betaherpesvirus 5 [15]): > 20 µM; EC50 (Influenza A virus H3N2 [16]): > 100 µM; EC50 [17]: > 100 µM; MCC [18]: 100 µM; EC50 (Human betaherpesvirus 5 [19]): 54.7 µM
C/C(=C\CP(=O)(N[C@@H](C)C(=O)OC(C)C)Oc1ccccc1)Cn1ccc(=O)[nH]c1=O (stereo partly drawn),> 100 µM,> 100 µM,> 100 µM,> 100 µM,> 100 µM,> 100 µM,> 100 µM,> 100 µM,> 100 µM,> 100 µM,> 100 µM,> 100 µM,> 100 µM,> 100 µM,> 100 µM,> 100 µM,> 100 µM,> 100 µM,> 100 µM,> 100 µM,EC50 [13]: > 100 µM; EC50 (Influenza A virus [14]): > 100 µM; EC50 (Vaccinia virus): > 100 µM; EC50 (Human betaherpesvirus 5 [15]): > 100 µM; EC50 (Influenza A virus H3N2 [16]): > 100 µM; EC50 [17]: > 100 µM; MCC [18]: > 100 µM; EC50 (Human betaherpesvirus 5 [19]): > 100 µM
C/C(=C\CP(=O)(N[C@@H](C)C(=O)OC(C)C)Oc1cccc2c1CCCC2)Cn1ccc(=O)[nH]c1=O (stereo partly drawn),> 100 µM,> 100 µM,> 100 µM,29.9 µM,> 100 µM,> 100 µM,> 100 µM,> 100 µM,> 100 µM,71.5 µM,> 100 µM,> 100 µM,> 100 µM,> 100 µM,> 100 µM,> 100 µM,> 100 µM,> 100 µM,> 100 µM,> 100 µM,EC50 [13]: > 100 µM; EC50 (Influenza A virus [14]): > 100 µM; EC50 (Vaccinia virus): > 100 µM; EC50 (Human betaherpesvirus 5 [15]): > 100 µM; EC50 (Influenza A virus H3N2 [16]): > 100 µM; EC50 [17]: > 100 µM; MCC [18]: > 100 µM; EC50 (Human betaherpesvirus 5 [19]): > 100 µM
C/C(=C\CP(=O)(N[C@@H](C)C(=O)OCc1ccccc1)Oc1ccccc1)Cn1cc(C)c(=O)[nH]c1=O (stereo partly drawn),> 100 µM,> 100 µM,> 100 µM,55.7 µM,> 100 µM,> 100 µM,> 100 µM,> 100 µM,> 100 µM,46.7 µM,> 100 µM,> 100 µM,> 100 µM,> 100 µM,> 100 µM,> 100 µM,> 100 µM,> 100 µM,> 100 µM,> 100 µM,EC50 [13]: > 100 µM; EC50 (Influenza A virus [14]): > 100 µM; EC50 (Vaccinia virus): > 100 µM; EC50 (Human betaherpesvirus 5 [15]): > 100 µM; EC50 (Influenza A virus H3N2 [16]): > 100 µM; EC50 [17]: > 100 µM; MCC [18]: > 100 µM; EC50 (Human betaherpesvirus 5 [19]): > 100 µM
C/C(=C\CP(=O)(N[C@@H](C)C(=O)OCc1ccccc1)Oc1cccc2ccccc12)Cn1cc(C)c(=O)[nH]c1=O (stereo partly drawn),> 100 µM,> 100 µM,> 100 µM,34.2 µM,> 100 µM,> 100 µM,> 100 µM,> 100 µM,> 100 µM,55.3 µM,> 100 µM,> 100 µM,> 100 µM,> 100 µM,> 100 µM,> 100 µM,> 100 µM,> 100 µM,> 100 µM,> 100 µM,EC50 [13]: > 100 µM; EC50 (Influenza A virus [14]): > 100 µM; EC50 (Vaccinia virus): > 100 µM; EC50 (Human betaherpesvirus 5 [15]): > 100 µM; EC50 (Influenza A virus H3N2 [16]): > 100 µM; EC50 [17]: > 100 µM; MCC [18]: > 100 µM; EC50 (Human betaherpesvirus 5 [19]): > 100 µM
C/C(=C\CP(=O)(N[C@@H](C)C(=O)OCc1ccccc1)Oc1ccccc1)Cn1ccc(=O)[nH]c1=O (stereo partly drawn),> 100 µM,> 100 µM,> 100 µM,> 100 µM,> 100 µM,> 100 µM,> 100 µM,> 100 µM,> 100 µM,> 100 µM,> 100 µM,> 100 µM,> 100 µM,> 100 µM,> 100 µM,> 100 µM,> 100 µM,> 100 µM,> 100 µM,> 100 µM,EC50 [13]: > 100 µM; EC50 (Influenza A virus [14]): > 100 µM; EC50 (Vaccinia virus): > 100 µM; EC50 (Human betaherpesvirus 5 [15]): > 100 µM; EC50 (Influenza A virus H3N2 [16]): > 100 µM; EC50 [17]: > 100 µM; MCC [18]: > 100 µM; EC50 (Human betaherpesvirus 5 [19]): > 100 µM
